In ChEMBL document CHEMBL2176927 (J Med Chem, 2012):
Calls of active or inactive are those of the source. The calls are words filed in the database; no cut-off is given here.

What was measured:
[1] = tested on: Mus musculus; experiment: Toxicity in human PC3 cells xenografted mouse assessed as reduction of body weight at 100 mg/kg, po qd for 14 days; assay type: organism-based, PC-3; parameters: dose 100 mg/kg, route oral; scale not given: the % may be the effect or the level left; conditions: in vivo, 336 h
Procedure, shortened: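 Female NCR.nude mice implanted s.c. in right hind flank with NCI-PC3 cells (5 × 10^6 in Hank's balanced salt solution). Dosing started QD at average tumor volume 200 mm3, 5 mice per group. Body weight recorded twice weekly; 10% body weight loss was the limit for tolerated doses, and mice were euthanized at 20% loss or tumor volume 2000 mm3.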

[2] = tested on: PC-3; experiment: Antitumor activity against human PC3 cells xenografted mouse assessed as tumor growth inhibition at 6.25 to 100 mg/kg, po qd for 14 days; assay type: functional, organism-based
Procedure, shortened: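 Female NCR.nude mice with subcutaneous NCI-PC3 flank tumours, dosed orally once daily (or twice daily at the same daily total) for 14 days from a mean tumour volume of 200 mm3; 5 mice/group. Caliper volume is (L x W x W)/2, measured twice weekly.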

[3] = tested on: Mus musculus; experiment: Inhibition of mTORC2 in human PC3 cells xenografted mouse assessed as reduction of phosphorylated Akt level at 12.5 to 100 mg/kg, po after 6 hrs; assay type: functional, organism-based; conditions: PC-3
Procedure, shortened: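 NCI-PC3 s.c. xenografts in female NCR.nude mice grown to about 500 mm3, then randomized (n = 4). Oral suspension in 0.5% methylcellulose/0.2% Tween 80. Tumors were lysed, normalized by BCA assay, and loaded at 20 µg/well. pAkt Ser473 and total Akt were measured in duplex on Meso Scale electrochemiluminescence in duplicate per mouse, relative to time-matched vehicle mean.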

[4] = molecular target: T1, Phosphatidylinositol 4,5-bisphosphate 3-kinase catalytic subunit delta isoform (Homo sapiens) (UniProt O00329); experiment: Inhibition of PI3Kdelta at 1 uM
T1 sequence (whole entry): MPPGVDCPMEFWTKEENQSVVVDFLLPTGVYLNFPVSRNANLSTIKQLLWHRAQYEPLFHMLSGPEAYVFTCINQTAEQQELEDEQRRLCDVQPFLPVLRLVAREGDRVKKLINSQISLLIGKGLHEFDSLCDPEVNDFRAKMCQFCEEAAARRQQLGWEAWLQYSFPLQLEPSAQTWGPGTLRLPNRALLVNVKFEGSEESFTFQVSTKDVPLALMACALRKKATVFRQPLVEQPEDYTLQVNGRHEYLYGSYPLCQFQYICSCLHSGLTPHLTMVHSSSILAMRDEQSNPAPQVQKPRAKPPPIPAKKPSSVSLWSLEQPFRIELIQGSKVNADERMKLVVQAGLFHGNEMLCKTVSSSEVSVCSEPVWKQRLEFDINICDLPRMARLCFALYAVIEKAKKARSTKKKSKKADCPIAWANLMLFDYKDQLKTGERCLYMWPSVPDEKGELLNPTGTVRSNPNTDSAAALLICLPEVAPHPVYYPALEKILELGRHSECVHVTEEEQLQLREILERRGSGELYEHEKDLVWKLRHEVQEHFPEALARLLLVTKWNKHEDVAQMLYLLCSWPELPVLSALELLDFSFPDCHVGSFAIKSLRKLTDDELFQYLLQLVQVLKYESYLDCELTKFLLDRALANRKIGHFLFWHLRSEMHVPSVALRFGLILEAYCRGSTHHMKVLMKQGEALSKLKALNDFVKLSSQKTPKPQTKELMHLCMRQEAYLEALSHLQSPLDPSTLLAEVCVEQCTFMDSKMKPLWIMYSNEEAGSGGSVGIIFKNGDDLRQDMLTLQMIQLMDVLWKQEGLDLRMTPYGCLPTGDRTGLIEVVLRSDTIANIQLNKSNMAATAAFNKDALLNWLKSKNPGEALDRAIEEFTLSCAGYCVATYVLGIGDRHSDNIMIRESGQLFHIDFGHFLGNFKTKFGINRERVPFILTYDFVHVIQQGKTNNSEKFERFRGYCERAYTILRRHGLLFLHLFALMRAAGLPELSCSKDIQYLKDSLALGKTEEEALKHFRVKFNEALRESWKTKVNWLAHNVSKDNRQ
Procedure, shortened: (§1)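 Kinase selectivity panel of 250 kinases. Test compound at 1 µM; percent inhibition recorded for each kinase.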

[5] = tested on: Mus musculus; experiment: Inhibition of mTORC1 in human PC3 cells xenografted mouse assessed as reduction of phosphorylated p70S6K level at 12.5 to 100 mg/kg, po after 6 hrs; assay type: functional, organism-based; conditions: PC-3
[6] = molecular target: Phosphatidylinositol 4,5-bisphosphate 3-kinase catalytic subunit gamma isoform (Homo sapiens) (UniProt P48736); experiment: Inhibition of PI3Kgamma at 1 uM; procedure, shortened: as §1
[7] = molecular target: Phosphatidylinositol 4,5-bisphosphate 3-kinase catalytic subunit alpha isoform (Homo sapiens) (UniProt P42336); experiment: Inhibition of PI3Kalpha at 1 uM; procedure, shortened: as §1
[8] = Oral bioavailability in mouse at 5 mg/kg; assay type: ADME, organism-based; conditions: in vivo
[9] = AUC in mouse at 5 mg/kg, po; assay type: ADME, organism-based; parameters: dose 5 mg/kg, route oral; conditions: plasma
[10] = Half life in mouse at 1 mg/kg, iv; assay type: ADME, organism-based; parameters: dose 1 mg/kg, route intravenous; conditions: in vivo
[11] = Volume of distribution at steady state in mouse at 1 mg/kg, iv; assay type: ADME, organism-based; parameters: dose 1 mg/kg, route intravenous; conditions: in vivo, read-out: Vdss
[12] = Clearance in mouse at 1 mg/kg, iv; assay type: ADME, organism-based; parameters: dose 1 mg/kg, route intravenous; conditions: in vivo
[13] = Plasma protein binding in mouse; assay type: ADME, cell-free; conditions: read-out: PPB (converted)
[14] = Plasma protein binding in human; assay type: ADME, cell-free; conditions: read-out: PPB (converted)
[15] = Plasma protein binding in rat; assay type: ADME, cell-free; conditions: read-out: PPB (converted)
[16] = Clearance in mouse liver microsomes; assay type: ADME, Microsome
Procedure, shortened: (§2)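 Hepatic clearance (Clhep) predicted from incubation with human, rat or mouse liver microsomes.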

[17] = Clearance in rat liver microsomes; assay type: ADME, Microsome; procedure, shortened: as §2
[18] = Clearance in human liver microsomes; assay type: ADME, Microsome; procedure, shortened: as §2
[19] = molecular target: Cytochrome P450 2C19 (Homo sapiens, UniProt P33261); experiment: Inhibition of CYP2C19-mediated mephenytoin metabolism; assay type: ADME; conditions: recombinant enzyme
[20] = molecular target: T2, Cytochrome P450 1A2 (Homo sapiens, UniProt P05177); experiment: Inhibition of CYP1A2-mediated phenacetin metabolism; assay type: ADME; conditions: recombinant enzyme
T2 sequence (P05177 whole entry): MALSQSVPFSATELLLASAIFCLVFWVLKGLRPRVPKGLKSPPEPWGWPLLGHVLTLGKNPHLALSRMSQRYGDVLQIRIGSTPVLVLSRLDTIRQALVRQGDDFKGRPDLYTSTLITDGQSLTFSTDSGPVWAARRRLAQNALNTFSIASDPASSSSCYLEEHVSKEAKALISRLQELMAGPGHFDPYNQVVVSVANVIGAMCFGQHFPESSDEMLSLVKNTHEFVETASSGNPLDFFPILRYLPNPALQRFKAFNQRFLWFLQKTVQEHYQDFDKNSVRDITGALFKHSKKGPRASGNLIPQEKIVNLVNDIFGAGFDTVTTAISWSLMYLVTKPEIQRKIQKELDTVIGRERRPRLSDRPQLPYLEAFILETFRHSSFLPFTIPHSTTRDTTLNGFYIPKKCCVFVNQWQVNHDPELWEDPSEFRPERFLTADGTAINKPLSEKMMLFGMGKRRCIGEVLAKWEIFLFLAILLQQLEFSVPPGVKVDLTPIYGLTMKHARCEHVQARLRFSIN

[21] = molecular target: Cytochrome P450 2C9 (Homo sapiens, UniProt P11712); experiment: Inhibition of CYP2C9-mediated warfarin metabolism; assay type: ADME; conditions: recombinant enzyme
[22] = molecular target: Cytochrome P450 2D6 (Homo sapiens, UniProt P10635); experiment: Inhibition of CYP2D6-mediated dextromethorphan metabolism; assay type: ADME; conditions: recombinant enzyme
[23] = molecular target: Cytochrome P450 3A4 (Homo sapiens, UniProt P08684); experiment: Inhibition of CYP3A4-mediated midazolam and testosterone metabolism; assay type: ADME; conditions: recombinant enzyme
[24] = tested on: PC-3; experiment: Cytotoxicity against human pTEN deficient PC3 after 3 days; assay type: functional, cell-based; conditions: PC-3, 72 h
[25] = molecular target: Serine/threonine-protein kinase mTOR (Homo sapiens, UniProt P42345); experiment: Inhibition of human recombinant mTOR by FRET assay
[26] = Inhibition of mTORC2 in human pTEN deficient NCI-PC3 cells assessed as reduction of Akt phosphorylation at Ser473; assay type: cell-based

Sequence of Cytochrome P450 3A4 (P08684 whole entry): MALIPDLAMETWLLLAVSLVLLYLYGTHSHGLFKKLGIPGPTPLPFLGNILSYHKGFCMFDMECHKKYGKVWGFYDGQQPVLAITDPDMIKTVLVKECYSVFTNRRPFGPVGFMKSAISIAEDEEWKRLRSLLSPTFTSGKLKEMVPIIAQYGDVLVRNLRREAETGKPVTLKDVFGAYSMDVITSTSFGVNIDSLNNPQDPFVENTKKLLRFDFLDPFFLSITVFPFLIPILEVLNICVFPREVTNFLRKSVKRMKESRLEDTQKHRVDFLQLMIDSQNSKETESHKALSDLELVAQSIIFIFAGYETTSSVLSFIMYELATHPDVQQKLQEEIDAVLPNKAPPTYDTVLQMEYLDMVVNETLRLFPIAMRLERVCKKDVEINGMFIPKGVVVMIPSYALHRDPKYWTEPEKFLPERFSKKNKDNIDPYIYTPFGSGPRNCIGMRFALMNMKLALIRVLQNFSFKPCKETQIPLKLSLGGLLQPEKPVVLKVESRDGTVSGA
Sequence of Phosphatidylinositol 4,5-bisphosphate 3-kinase catalytic subunit gamma isoform (Homo sapiens) (P48736 whole entry, looked up, canonical isoform): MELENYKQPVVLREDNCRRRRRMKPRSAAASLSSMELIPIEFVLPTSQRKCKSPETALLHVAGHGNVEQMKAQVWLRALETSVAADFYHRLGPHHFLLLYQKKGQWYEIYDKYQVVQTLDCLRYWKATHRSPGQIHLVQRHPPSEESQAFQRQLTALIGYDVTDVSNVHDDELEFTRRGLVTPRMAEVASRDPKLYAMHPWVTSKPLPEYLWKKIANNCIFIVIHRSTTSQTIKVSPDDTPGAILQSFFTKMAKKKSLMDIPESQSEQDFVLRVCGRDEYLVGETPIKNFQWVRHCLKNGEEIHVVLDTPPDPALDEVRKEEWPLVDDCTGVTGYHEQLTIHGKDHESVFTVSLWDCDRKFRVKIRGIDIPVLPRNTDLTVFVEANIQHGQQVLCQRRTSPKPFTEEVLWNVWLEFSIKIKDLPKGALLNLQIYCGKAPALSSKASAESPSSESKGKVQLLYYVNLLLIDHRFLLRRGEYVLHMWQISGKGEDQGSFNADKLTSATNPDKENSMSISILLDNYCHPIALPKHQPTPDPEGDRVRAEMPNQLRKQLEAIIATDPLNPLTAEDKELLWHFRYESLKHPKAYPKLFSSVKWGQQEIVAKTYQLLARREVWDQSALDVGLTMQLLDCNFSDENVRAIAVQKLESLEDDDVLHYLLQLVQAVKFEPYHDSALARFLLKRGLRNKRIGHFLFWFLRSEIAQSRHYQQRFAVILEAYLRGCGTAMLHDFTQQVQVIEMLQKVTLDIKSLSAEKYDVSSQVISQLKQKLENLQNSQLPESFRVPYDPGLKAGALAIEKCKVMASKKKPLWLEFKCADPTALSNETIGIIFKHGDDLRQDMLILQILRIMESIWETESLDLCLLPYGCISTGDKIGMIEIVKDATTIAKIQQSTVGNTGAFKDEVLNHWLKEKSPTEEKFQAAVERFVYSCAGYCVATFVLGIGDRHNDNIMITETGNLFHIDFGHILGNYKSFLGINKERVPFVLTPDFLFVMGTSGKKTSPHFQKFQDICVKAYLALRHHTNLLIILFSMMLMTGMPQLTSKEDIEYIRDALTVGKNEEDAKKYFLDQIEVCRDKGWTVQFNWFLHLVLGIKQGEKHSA
Sequence of Phosphatidylinositol 4,5-bisphosphate 3-kinase catalytic subunit alpha isoform (Homo sapiens) (P42336 whole entry, canonical isoform): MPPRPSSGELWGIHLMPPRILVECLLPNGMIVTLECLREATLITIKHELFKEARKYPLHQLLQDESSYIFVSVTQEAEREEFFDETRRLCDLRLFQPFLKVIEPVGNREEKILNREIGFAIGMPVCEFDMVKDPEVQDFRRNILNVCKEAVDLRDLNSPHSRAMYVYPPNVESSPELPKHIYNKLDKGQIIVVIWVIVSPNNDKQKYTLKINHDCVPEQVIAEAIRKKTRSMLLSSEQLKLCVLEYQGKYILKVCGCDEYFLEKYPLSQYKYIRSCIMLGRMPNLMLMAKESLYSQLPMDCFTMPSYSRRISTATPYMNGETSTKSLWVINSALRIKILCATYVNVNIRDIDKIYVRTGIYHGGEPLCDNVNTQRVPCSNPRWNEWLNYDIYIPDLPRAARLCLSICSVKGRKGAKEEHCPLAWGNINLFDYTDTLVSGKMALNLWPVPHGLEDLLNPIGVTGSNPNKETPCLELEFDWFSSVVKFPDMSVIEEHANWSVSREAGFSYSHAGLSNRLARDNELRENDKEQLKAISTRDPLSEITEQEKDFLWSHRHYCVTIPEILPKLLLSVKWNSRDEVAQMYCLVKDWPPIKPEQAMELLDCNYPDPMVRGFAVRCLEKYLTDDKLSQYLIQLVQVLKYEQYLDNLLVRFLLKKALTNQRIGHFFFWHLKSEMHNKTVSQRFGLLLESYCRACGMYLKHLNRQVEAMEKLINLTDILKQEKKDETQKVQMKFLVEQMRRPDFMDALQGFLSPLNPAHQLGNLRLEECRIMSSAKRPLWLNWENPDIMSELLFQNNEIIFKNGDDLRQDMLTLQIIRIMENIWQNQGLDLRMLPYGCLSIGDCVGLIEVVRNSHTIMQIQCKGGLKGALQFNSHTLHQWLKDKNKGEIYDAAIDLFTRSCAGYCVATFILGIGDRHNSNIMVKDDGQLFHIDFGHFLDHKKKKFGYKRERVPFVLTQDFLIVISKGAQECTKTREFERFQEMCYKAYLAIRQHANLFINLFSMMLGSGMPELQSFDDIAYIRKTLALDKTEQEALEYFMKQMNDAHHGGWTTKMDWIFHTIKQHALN
Sequence of Cytochrome P450 2D6 (P10635 whole entry): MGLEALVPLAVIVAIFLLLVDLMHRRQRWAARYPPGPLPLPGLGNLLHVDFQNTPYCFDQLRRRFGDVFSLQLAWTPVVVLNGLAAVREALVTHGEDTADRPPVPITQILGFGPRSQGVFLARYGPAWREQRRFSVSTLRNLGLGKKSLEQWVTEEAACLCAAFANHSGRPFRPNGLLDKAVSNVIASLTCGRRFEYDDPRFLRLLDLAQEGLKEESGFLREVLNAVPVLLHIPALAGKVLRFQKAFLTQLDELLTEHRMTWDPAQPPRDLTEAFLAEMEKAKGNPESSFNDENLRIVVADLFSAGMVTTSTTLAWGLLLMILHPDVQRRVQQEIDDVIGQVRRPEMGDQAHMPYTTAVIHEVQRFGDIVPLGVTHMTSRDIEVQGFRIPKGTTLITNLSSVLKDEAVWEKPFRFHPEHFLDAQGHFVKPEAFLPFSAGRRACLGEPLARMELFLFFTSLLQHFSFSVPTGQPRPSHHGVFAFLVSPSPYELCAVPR
Sequence of Cytochrome P450 2C9 (P11712 whole entry): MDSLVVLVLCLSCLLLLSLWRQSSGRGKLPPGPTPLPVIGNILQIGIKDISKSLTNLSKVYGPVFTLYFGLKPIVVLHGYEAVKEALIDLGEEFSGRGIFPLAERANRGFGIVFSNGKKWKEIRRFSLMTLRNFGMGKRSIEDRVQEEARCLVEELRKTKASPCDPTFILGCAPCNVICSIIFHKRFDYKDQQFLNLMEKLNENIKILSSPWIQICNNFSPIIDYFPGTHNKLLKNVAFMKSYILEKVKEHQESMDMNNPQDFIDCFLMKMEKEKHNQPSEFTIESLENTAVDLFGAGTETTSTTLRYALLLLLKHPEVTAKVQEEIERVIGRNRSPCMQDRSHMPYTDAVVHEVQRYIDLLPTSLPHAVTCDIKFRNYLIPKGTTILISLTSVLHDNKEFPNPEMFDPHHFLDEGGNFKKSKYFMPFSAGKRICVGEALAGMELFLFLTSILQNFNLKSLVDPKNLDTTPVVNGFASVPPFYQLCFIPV
Sequence of Cytochrome P450 2C19 (P33261 whole entry): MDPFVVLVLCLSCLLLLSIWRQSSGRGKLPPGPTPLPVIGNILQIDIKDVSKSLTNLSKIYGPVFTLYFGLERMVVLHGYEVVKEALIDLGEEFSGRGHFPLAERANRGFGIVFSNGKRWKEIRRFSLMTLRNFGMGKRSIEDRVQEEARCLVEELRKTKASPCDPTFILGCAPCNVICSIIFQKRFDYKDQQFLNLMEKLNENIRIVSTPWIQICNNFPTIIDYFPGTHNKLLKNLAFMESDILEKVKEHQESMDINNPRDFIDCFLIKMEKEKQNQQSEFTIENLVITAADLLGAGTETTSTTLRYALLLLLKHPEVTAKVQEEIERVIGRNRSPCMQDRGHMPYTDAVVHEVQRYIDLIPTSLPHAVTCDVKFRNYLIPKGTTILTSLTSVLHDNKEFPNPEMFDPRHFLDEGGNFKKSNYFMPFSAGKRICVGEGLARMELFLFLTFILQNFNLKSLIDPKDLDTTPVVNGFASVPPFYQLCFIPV

inhibition [4]: 50%
inhibition [6]: 50%
inhibition [7]: 50%
bioavailability [8]: 70%
AUC [9]: 5.7 µM·h
half-life [10]: 42 min
Vd [11]: 1.1 L/kg
clearance [12]: 22 mL/min/kg
fraction unbound [13]: 0.01
fraction unbound [14]: 0.02
fraction unbound [15]: 0.01
CLhep predicted [16]: 40 mL/min/kg
CLhep predicted [17]: 31 mL/min/kg
CLhep predicted [18]: 13 mL/min/kg
inhibition (INH) [19]: Not Active
inhibition (INH) [20]: Not Active
inhibition (INH) [21]: Not Active
inhibition (INH) [22]: Not Active
inhibition (INH) [23]: Not Active
Ki [25]: 5.5 nM
IC50 [26]: 25 nM
SMILES: CCNC(=O)Nc1ccc(-c2nc3c(c(N4CCOCC4)n2)CCN(c2ncccn2)C3)cc1
Activity [1]: > 10%
TGI [2]: Active
inhibition [3]: Active
inhibition [5]: Active
IC50 [24]: 290 nM
